Publication PMC10288510 (Journal of the American Chemical Society, 2023)
Peptide text beside a SMILES is read from it.

Legend:
[1] = CF assay: carrier-mediated heptaarginine; assay type: in vitro ADME; conditions: EYPC⊃CF LUVs, 1 μM Trp-Arg7, pEC50 from EC50 in mM, 10% error (SD)
Method in brief: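 Egg-yolk phosphatidylcholine LUVs (4 μM phospholipid) loaded with self-quenched carboxyfluorescein; efflux read as dequenching (λex 492 nm, λem 517 nm) over time. Carrier added at t = 50 s, Trp-Arg7 (1 μM) at 100 s, Triton X-100 lysis at 600 s for normalisation. Kinetics run across carrier concentrations; normalised traces converted to dose–response curves; Hill fit gives Ymax, EC50 and Ea.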

[2] = CF assay: cargo dose-response with COSAN 2 as carrier; assay type: in vitro ADME; conditions: for transport of cargo by COSAN 2 (in words): EYPC⊃CF liposomes, 4 μM COSAN 2, pH 7.4; for Et (transport efficiency = Ymax (pEC50)/f, f = 41.8): EYPC vesicles, 4 μM COSAN 2, n.a = no detectable activity, 10% error (SD)

Compound	transport of cargo by COSAN 2 (in words) [2]	also measured
O=C(O)CCCc1ccc2ccc3cccc4ccc1c2c34 [PyBu, pyrenebutyrate]	–	Ea (activator efficiency = Ymax (pEC50)/f, f = 20.6) [1]: 4.8
NCCCC[C@H](NC(=O)[C@H](CCCCN)NC(=O)[C@H](CCCCN)NC(=O)[C@@H](N)Cc1c[nH]c2ccccc12)C(=O)O [Trp-(Lys)3, tryptophan-trilysine] (H-WKKK-OH)	not transported	–
N[C@@H](Cc1c[nH]c2ccccc12)C(=O)NCC(=O)NCC(=O)NCC(=O)NCC(=O)NCC(=O)NCC(=O)O [Trp-Gly6, tryptophan-hexaglysine] (H-WGGGGGG-OH)	not transported	–
NCCCC[C@H](NC(=O)[C@H](CCCCN)NC(=O)[C@H](CCCCN)NC(=O)[C@H](CCCCN)NC(=O)[C@H](CCCCN)NC(=O)[C@H](CCCCN)NC(=O)[C@H](CCCCN)NC(=O)[C@@H](N)Cc1c[nH]c2ccccc12)C(=O)O [Trp-Lys7, tryptophan-heptalysine] (H-WKKKKKKK-OH)	efficient transport	–
CC(C)C[C@H](NC(=O)[C@@H](NC(=O)[C@@H](N)Cc1ccc(O)cc1)[C@@H](C)O)C(=O)N[C@H](C(=O)N[C@H](C(=O)N[C@@H](CCCCN)C(=O)O)C(C)C)[C@@H](C)O [Tyr-Thr-Leu-Thr-Val-Lys, tyrosine-threonine-leucine-threonine-valine-lysine] (H-YTLTVK-OH)	not transported	–
phalloidin	not transported	–
polylysine	–	Et (transport efficiency = Ymax (pEC50)/f, f = 41.8) [2]: 10.0
protamine	–	Et (transport efficiency = Ymax (pEC50)/f, f = 41.8) [2]: 9.0
